NR2E3 ag-1 – activates human photoreceptor nuclear receptor NR2E3; Q9Y5X4; GST-NR2E3/biotin-RetCOR TR-FRET, 1536-well; inhibition of corepressor binding, % at 4.78 µM; 320,000 tested, 0.12% active;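 active means percent inhibition above the cutoff of mean plus 3 SD of all tested compounds, set per screening campaign, cut at about 20% in these data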;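 further: 0% = DMSO wells and 100% = biotin wells as full block of FRET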
Target sequence (Q9Y5X4 whole entry, looked up): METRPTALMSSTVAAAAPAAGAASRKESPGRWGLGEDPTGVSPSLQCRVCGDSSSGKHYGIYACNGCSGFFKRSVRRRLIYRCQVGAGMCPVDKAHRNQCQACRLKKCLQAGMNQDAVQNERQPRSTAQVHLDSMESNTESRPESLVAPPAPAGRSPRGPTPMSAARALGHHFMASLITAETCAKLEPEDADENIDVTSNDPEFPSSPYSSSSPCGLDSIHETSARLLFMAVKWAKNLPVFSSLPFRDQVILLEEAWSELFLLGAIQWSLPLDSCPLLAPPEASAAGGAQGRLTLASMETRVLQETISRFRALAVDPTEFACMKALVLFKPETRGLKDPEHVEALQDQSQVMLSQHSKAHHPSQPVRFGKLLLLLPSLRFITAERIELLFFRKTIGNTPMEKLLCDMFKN
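Material: NR2E3–RetCOR corepressor complex / Incubation: Compound–protein incubation for 5 h at 4 °C / Dosing: compound at 4.8 µM, single dose / Detection: time-resolved FRET / Benchmarks: high control biotin, low control 0.6% DMSO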
MPTP inh – blocks calcium-induced mitochondrial swelling; 360,000 tested, 1.4% active; isolated mouse mitochondria, Ca2+ swelling absorbance, 30 min; inhibition, % at 10 µM;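 active means inhibition of 50% or more, scaled per plate between neutral and stimulator controls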;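 further: 0% = DMSO wells given calcium and 100% = 1 mM EGTA wells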
Jurkat NFkB inh – inhibitors of the PMA/ionomycin-induced NF-kB reporter in Jurkat cells | PMA/ionomycin-induced NF-kB luciferase reporter, luminescence | inhibition, % at 4 µM | 330,000 tested, 0.53% active | AID 435003; in the data active means inhibition above about 50%
NR2E3 ag-2 – human photoreceptor-specific nuclear receptor agonism | inhibition of corepressor binding, % at 3.98 µM | CHO-S Gal4-NCOR/VP16-NR2E3 two-hybrid, luciferase | 360,000 tested, 0.35% active | AID 602229 | Q9Y5X4;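 active means inhibition above the mean of all tested compounds plus 3 SD, cut at about 70% in these data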;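 further: 0% = DMSO with NR2E3 transfected cells and 100% = cells lacking NR2E3 construct; higher means lower luciferase signal from less NR2E3 corepressor binding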
697 NFkB inh – lowers PMA/ionomycin-induced NF-kB signal in 697 B cells; inhibition, % at 4 µM; 697 B-cell NF-kB luciferase reporter, 16 h; 330,000 tested, 0.33% active; in the data active means inhibition above about 35%
aDG glyco act – alpha-DG glycosylation activation. Pro5-aDG cells, alpha-DG glycosylation AlphaScreen (IIH6); 0% Pro5, 100% B10-LARGE cell signal. activation, % at 10 µM. 360,000 tested, 0.22% active. AID 624168;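 active means activation of at least 8% versus controls, or a plate z-score of at least 8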;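 further: Pro5 are CHO cells carrying HIG-tagged alpha-DG that lacks glycosylation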
NR2E3 ag conf – NR2E3 agonism confirmed in two-hybrid assay; shares compounds with NR2E3 ag-2; CHO-S mammalian two-hybrid NR2E3-NCOR, luciferase luminescence; inhibition, % at 3.98 µM; 2,300 tested, 51% active; AID 624378;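 active means average inhibition above a cutoff equal to the mean inhibition of all tested compounds plus one SD, cut at about 70% in these data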;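 further: 0% = DMSO in NR2E3 cells and 100% = DMSO in cells lacking NR2E3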
VP16 counter – reduces GAL4-VP16 reporter signal in NR2E3 counterscreen. shares compounds with NR2E3 ag-2. CHO-S GAL4-VP16 luciferase reporter, luminescence. inhibition, % at 3.98 µM. 2,300 tested, 29% active;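 active means mean inhibition above a cutoff equal to the average over all tested compounds plus one standard deviation, cut at about 70% in these data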;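 further: luciferase from a UAS reporter driven by GAL4-VP16 transactivation; 0% = DMSO with VP16-transfected cells and 100% = DMSO with cells lacking VP16; higher means less reporter light so more repression of VP16 activity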
Active calls of the source: *; · = no result shown. Shown are actives, neighbours in structure and some others; about 2.4% of the full set was active somewhere.

SMILES	NR2E3 ag-1	MPTP inh	Jurkat NFkB inh	NR2E3 ag-2	697 NFkB inh	aDG glyco act	NR2E3 ag conf	VP16 counter
COc1ccc(OC)c(NC(=O)COC(=O)CCc2nc3ccccc3c(=O)[nH]2)c1	·	0	-11	-5	-23	0	·	·
CC[C@]12c3[nH]c4cc(CCC(=O)N(C)C)ccc4c3CCN1C(=O)[C@@H](CC(=O)NC/C=C(\C)CCC=C(C)C)C[C@@H]2C(=O)N1CCN(C(=O)c2ccco2)CC1	·	0	·	14	24	0	·	·
CCCc1cc(C(=O)N/N=C/c2ccc(C)o2)c2ccccc2n1	-1	13	19	-11	-9	-1	·	·
Cc1ccsc1C=Nc1ccc(O)cc1	5	0	8	-18	4	0	·	·
O=C(Nc1c(Cl)cccc1Cl)Oc1cccc2cccnc12	·	-3	·	-4	·	0	·	·
Cc1ccc(SCCNC(=S)Nc2ccc(C)cc2C)cc1	8	8	-20	-3	-7	0	·	·
Cc1cc(C)nc(NS(=O)(=O)c2ccc(NCN3C(=O)c4ccccc4C3=O)cc2)n1	·	0	·	-41	·	0	·	·
CCOc1ccccc1CN1CCNC(=O)C1CC(=O)NCc1nccn1CC (stereo not given)	3	-2	17	-6	2	0	·	·
CCCCC(C)Sc1nc2c([nH]1)c(=S)n(C)c(=O)n2C (stereo not given)	·	2	·	87*	·	0	87*	61
Cc1ccccc1Oc1nc(-c2ccccn2)nc2ccccc12	-2	1	4	66	-4	2.1*	27	29
CN(C)c1ncnc2c1nnn2C1OC(CO)C(O)C1O (stereo not given)	·	-1	·	89*	·	0	-9	61
O=C(NCC(c1ccco1)N1CCc2ccccc21)c1ccccc1F (stereo not given)	2	3	-4	-7	-9	0	·	·
C=C(C)C1CCC2(C(=O)O)CCC3(C)C(CCC4C5(C)C(C=O)C(O)C(C)(C)C5CCC43C)C12 (stereo not given)	0	-2	2	76*	-6	0	57	18
CN(C)c1ccc(C=Cc2ccnc3ccccc23)cc1N	·	46	·	52	·	0	24	-1
Cn1c(CCN2CCCCC2)nc2cc(NC(=O)COc3ccc([N+](=O)[O-])cc3)ccc21	2	2	-10	-23	-4	0	·	·
COCCn1c(SCC(=O)Nc2sc(C)c(C)c2C#N)nnc1-c1ccc(OC)cc1	-1	28	0	-29	18	0	·	·
COC(=O)COc1ccc2c(=O)c(-c3ccccc3)coc2c1	2	3	-12	-11	-11	0	·	·
CCCn1c(SCC#N)nc2c(c1=O)C1(CCCC1)Cc1ccccc1-2	-2	0	0	-47	15	0	·	·
COc1ccc(Sc2nc(-c3ccccn3)ncc2OC)cc1	0	-1	10	92*	6	4	42	9
Cc1ccc(-c2cc(C(=O)N3CCN(c4ncccn4)CC3)c3cc(Br)ccc3n2)o1	2	-2	-7	-8	24	-1	·	·
O=C(C1=C(c2ccccc2)C(=O)c2ccccc2C1=O)c1ccccc1	·	5	·	78*	·	-1	99*	93*
COc1ccc2oc(C(=O)OCC(=O)N3CCN(S(=O)(=O)c4ccccc4)CC3)c(C)c2c1	-6	-2	1	51	21	0	90*	71*
O=C(NCC1CCCO1)C1CC(c2ccc(Cl)c(Cl)c2)=NO1 (stereo not given)	-1	6	17	48	15	0	25	19
C/C(=N\NC(=S)NCc1ccccc1)c1ccc2ccccc2c1	2	11	-24	58	-50	0	-28	-57
O=C(N/N=C/c1cccs1)c1cc(-c2ccncc2)nc2ccccc12	2	2	·	-8	·	0	·	·
SMILES	NR2E3 ag-1	MPTP inh	Jurkat NFkB inh	NR2E3 ag-2	697 NFkB inh	aDG glyco act	NR2E3 ag conf	VP16 counter
CC1CCN(C(=O)COC(=O)c2ccc(N3CCCC3=O)cc2)CC1	5	-1	11	-16	12	0	·	·
Cc1ccc(NC(=O)c2cccc(S(=O)(=O)N3CCN(c4ccc(F)cc4)CC3)c2)nc1	-1	-1	49	14	-67	1	·	·
O=S(=O)(NCC1CCCO1)c1ccc(Cl)cc1 (stereo not given)	1	0	-7	-10	-4	0	·	·
CCc1ccccc1N(CC)C(=O)CCc1nc(-c2ccc(C)cc2)no1	1	0	9	-2	-5	1	·	·
O=C(NCCCCCCNC(=O)c1ccccc1O)c1ccccc1O	1	37	-16	67	14	0	88*	63
Cc1ccc(S(=O)(=O)Nc2ccccc2-c2nc3ccccc3[nH]c2=O)cc1	2	0	-4	0	-1	0	·	·
Cc1sc(NC(=O)/C=C/c2ccc3c(c2)OCO3)nc1-c1ccccc1	5	3	40	57	6	1	85*	31
CC1Cc2ccccc2N1S(=O)(=O)c1cccc(C(=O)c2nccn2C)c1 (stereo not given)	4	3	-9	10	-41	0	·	·
Cc1ccc2cc(/C=N/NC(=O)c3ccc(F)cc3)c(Cl)nc2c1	-3	-1	7	-9	19	0	·	·
CSC(=S)N/N=C(\C)c1ccc(Br)cc1	-3	1	4	82*	-16	0	-15	-18
Cc1ccc(-c2nc(NC(=O)CSc3nnnn3-c3ccccc3)ns2)cc1	4	1	15	73*	10	0	100*	29
OCC[C@H]1C[C@@H](O)[C@H](O)[C@]2(CCc3ccccc3O2)O1	2	0	6	14	-9	0	·	·
CCOC(=O)c1cc(C)sc1NC(=O)CSc1nccn1C	1	1	11	-22	-12	0	·	·
CC1CCCCC1Nc1ncnc2sccc12 (stereo not given)	2	0	12	64	-13	0	10	31
COc1ccc(/C=C2\SC(=O)N(CCCC(=O)Nc3ccc(C(=O)O)cc3)C2=O)cc1	·	1	·	88*	·	0	85*	92*
CCN(CC)c1ccc2cc(C(C)=O)c(=O)oc2c1	-3	1	2	5	0	0	·	·
COc1ccc(CCNc2ncnc3[nH]ncc23)cc1OC	-1	1	5	-21	-15	0	·	·
COc1cc(C2NC(=O)NC3=C2C(=O)OC3)cc(OC)c1OC (stereo not given)	1	-1	-1	7	-12	0	·	·
C(=N\Nc1nc2ccccc2[nH]1)/c1ccccn1	·	-2	·	-76	·	1	·	·
CCC1(O)C(=O)OCc2c1cc1n(c2=O)Cc2cc3cc(O)ccc3nc2-1 (stereo not given)	·	-3	·	63	·	0	90*	27
